The values below come from ChEMBL document CHEMBL1125291, “New 8-(trifluoromethyl)-substituted quinolones. The benefits of the 8-fluoro group with reduced phototoxic risk” (1992).

Converted amounts (≈) assume the structure as drawn.

Experiment [1] has as its system Streptococcus pyogenes. The experiment can be described thus: In vivo efficacy (s.c.) against Streptococcus pyogenes C-203 in mouse protection test. The class given is functional. The settings on record: Streptococcus pyogenes, sc; read-out: PD50. Put shortly:
(§1)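 Acute lethal systemic infections in female Charles River CD-1 mice. A single dose was given at challenge, orally by gavage or by subcutaneous injection. PD50 (median protective dose, mg/kg) was determined.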

Experiment [2] relates to Escherichia coli. Put plainly: In vivo efficacy in mouse protection test in Escherichia coli Vogel administered by subcutaneous injection. It counts as functional. The settings on record: Escherichia coli, sc; read-out: PD50. Put shortly:
as §1

In a further experiment the test system is Enterobacter cloacae. The experiment can be described thus: Minimum inhibitory concentration (MIC) against gram negative bacteria Enterobacter cloacae MA-2646. The class given is functional.
Experiment [3] deals with Streptococcus pneumoniae. The experiment can be described thus: Minimum inhibitory concentration (MIC) against gram positive bacteria Streptococcus pneumoniae SV-1. It counts as functional. The settings on record: Streptococcus pneumoniae; read-out: MIC. Put shortly:
(§2)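 MICs were determined by standard broth microtitration against 11 Gram-positive and Gram-negative organisms, in µg/mL. Values come from duplicate or triplicate experiments and are accurate to ±50%.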

Experiment [4] concerns Escherichia coli. Put plainly: In vivo efficacy in mouse protection test in Escherichia coli Vogel dose administered orally by gavage. The class given is functional. To be noted: Escherichia coli, po; read-out: PD50. Put shortly:
as §1

The subject of experiment [5] is Mus musculus. Put plainly: Maximum tolerance dose was measured for phototoxic skin reaction by po administration. It counts as functional.
Experiment [6] is filed under the species Mus musculus. The experiment can be described thus: Number of mice which show positive phototoxic reaction. It counts as functional. Put shortly: (§3)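 Phototoxic skin reaction test in depilated female CD-1 mice. A single oral dose (gavage) or subcutaneous dose was given, followed 1 h later by 3 h of UVA exposure (320–400 nm). The regimen was repeated for up to 4 consecutive days, with initial doses of 30, 100 and 300 mg/kg. PTD50 was derived by the probit method. The first day of positive reaction and the no-effect dose were taken from the raw data.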

Experiment [7] can be described thus: Minimum inhibitory concentration (MIC) against gram negative bacteria Prot. rettgeri M-1771. To be noted: Providencia rettgeri; read-out: MIC. The class given is functional, Providencia rettgeri. The procedure, abridged:
as §2

Experiment [8] concerns Streptococcus pyogenes. The experiment can be described thus: Minimum inhibitory concentration (MIC) against gram positive bacteria Streptococcus pyogenes C-203. The class given is functional. To be noted: Streptococcus pyogenes; read-out: MIC. The procedure, abridged: as §2
The next experiment has as its system Enterococcus faecalis. The experiment can be described thus: Minimum inhibitory concentration (MIC) against gram positive bacteria Streptococcus faecalis MGH-2. To be noted: Enterococcus faecalis; read-out: MIC. The class given is functional. Put shortly:
as §2

The subject of experiment [9] is Streptococcus pyogenes. Put plainly: In vivo efficacy (orally) against Streptococcus pyogenes C-203 in mouse protection test. It counts as functional. To be noted: Streptococcus pyogenes, po; read-out: PD50. The procedure, abridged:
as §1

The species entered for experiment [10] is Mus musculus. The experiment can be described thus: Days of the first positive reaction in […] mice. The class given is functional. Put shortly:
as §3

In experiment [11] the test system is Staphylococcus aureus. Put plainly: Minimum inhibitory concentration (MIC) against gram positive bacteria Staphylococcus aureus UC-76. The class given is functional. To be noted: Staphylococcus aureus; read-out: MIC. Put shortly:
as §2

The test system of experiment [12] is Pseudomonas aeruginosa. Put plainly: Minimum inhibitory concentration (MIC) against gram negative bacteria Pseudomonas aeruginosa UI-18. The class given is functional. To be noted: Pseudomonas aeruginosa; read-out: MIC. Put shortly: as §2
For experiment [13], the system named is Escherichia coli. The experiment can be described thus: Minimum inhibitory concentration (MIC) against gram negative bacteria Escherichia coli H-560. It counts as functional. To be noted: Escherichia coli; read-out: MIC. Put shortly: as §2
The test system of another experiment is Klebsiella pneumoniae. The experiment can be described thus: Minimum inhibitory concentration (MIC) against gram negative bacteria Klebsiella pneumoniae MGH-2. The class given is functional. The settings on record: Klebsiella pneumoniae; read-out: MIC. The procedure, abridged:
as §2

In experiment [14] the test system is Staphylococcus aureus. Put plainly: Minimum inhibitory concentration (MIC) against gram positive bacteria Staphylococcus aureus H-228. The settings on record: Staphylococcus aureus; read-out: MIC. The class given is functional. The procedure, abridged: as §2
The species entered for experiment [15] is Mus musculus. The experiment can be described thus: Dose which has no effect to induce phototoxic reaction in 50% of mice by probit method. It counts as functional.
The species named for experiment [16] is Mus musculus. The experiment can be described thus: Dose required to induce phototoxic reaction in 50% of mice by probit method at different dosage forms. It counts as functional.
In experiment [17] the test system is Escherichia coli. Put plainly: Minimum inhibitory concentration (MIC) against gram negative bacteria Escherichia coli Vogel. It counts as functional. The settings on record: Escherichia coli; read-out: MIC. Put shortly:
as §2

The subject of experiment [18] is Pseudomonas aeruginosa. The experiment can be described thus: In vivo efficacy (s.c.) against Pseudomonas aeruginosa in mouse protection test. It counts as functional. The settings on record: Pseudomonas aeruginosa, sc; read-out: PD50. Put shortly:
as §1

The species entered for experiment [19] is Mus musculus. Put plainly: Number of mice which show positive phototoxic reaction in 5 mice. It counts as functional.
Experiment [20] relates to Streptococcus pneumoniae. The experiment can be described thus: In vivo efficacy (s.c.) against Streptococcus pneumoniae SV-1 in mouse protection test. The settings on record: Streptococcus pneumoniae, sc; read-out: PD50. The class given is functional. Put shortly:
as §1

The subject of experiment [21] is Streptococcus pneumoniae. The experiment can be described thus: In vivo efficacy (orally) against Streptococcus pneumoniae SV-1 in mouse protection test. To be noted: Streptococcus pneumoniae, po; read-out: PD50. It counts as functional. Put shortly:
as §1

For experiment [22], the system named is Pseudomonas aeruginosa. The experiment can be described thus: In vivo efficacy (orally) against Pseudomonas aeruginosa in mouse protection test. The settings on record: Pseudomonas aeruginosa, po; read-out: PD50. It counts as functional. The procedure, abridged:
as §1

Consider `NC1CCCN(c2c(F)cc3c(=O)c(C(=O)O)cn(C4CC4)c3c2C(F)(F)F)C1` (stereo not drawn), for which the ED50 with Streptococcus pyogenes [1] is 12 mg/kg; with Escherichia coli [2], 3.2 mg/kg; with Escherichia coli [4], 11.8 mg/kg; in the experiment with Streptococcus pyogenes [9] it was 35 mg/kg. For the same molecule, the MIC (commonly the least concentration at which growth counts as inhibited) with Enterobacter cloacae came to 0.1 µg/mL (≈ 0.242 µM); in the experiment with Streptococcus pneumoniae [3], 0.2 µg/mL (≈ 0.484 µM); in [7] it was 0.4 µg/mL (≈ 0.968 µM); in the experiment with Streptococcus pyogenes [8], 0.2 µg/mL (≈ 0.484 µM); in the experiment on Enterococcus faecalis it was 0.2 µg/mL (≈ 0.484 µM); in the experiment on Staphylococcus aureus [11] it was 0.025 µg/mL (≈ 0.0605 µM). Also, the MIC came out at 1.6 µg/mL (≈ 3.87 µM) in the experiment on Pseudomonas aeruginosa [12]; 0.1 µg/mL (≈ 0.242 µM) in the experiment on Escherichia coli [13]; 0.2 µg/mL (≈ 0.484 µM) in the experiment on Klebsiella pneumoniae; 0.2 µg/mL (≈ 0.484 µM) with Staphylococcus aureus [14]; 0.1 µg/mL (≈ 0.242 µM) in the experiment with Escherichia coli [17]. Further, in the experiment with Mus musculus [5], the MTD – broadly, the largest dose that counted as tolerated – was 100 mg/kg. Besides, in the experiment filed under Mus musculus [6], the No. of pos rxns was 0. Also, in the experiment filed under Mus musculus [10], the “Day of first positve reaction” value is recorded as 0. Besides, the No effect dose in the experiment listed under Mus musculus [15] stood at 100 mg/kg. In the experiment listed under Mus musculus [16], this molecule came in with a PTD50 greater than 100 mg/kg.
In the case of `NC1CCCN(c2cc3c(cc2F)c(=O)c(C(=O)O)cn3C2CC2)C1` (stereo not drawn), the ED50 in the experiment on Streptococcus pyogenes [1] was 8 mg/kg; with Escherichia coli [2] it was 1.4 mg/kg; in the experiment with Escherichia coli [4] it was 15 mg/kg; in the experiment with Streptococcus pyogenes [9], greater than 50 mg/kg. Further, the minimal inhibitory concentration (MIC) against Enterobacter cloacae is 0.1 µg/mL (≈ 0.29 µM); in the experiment on Streptococcus pneumoniae [3] it was 0.2 µg/mL (≈ 0.579 µM); in [7], 0.8 µg/mL (≈ 2.32 µM); with Streptococcus pyogenes [8], 0.1 µg/mL (≈ 0.29 µM); with Enterococcus faecalis, 0.2 µg/mL (≈ 0.579 µM); in the experiment on Staphylococcus aureus [11], 0.05 µg/mL (≈ 0.145 µM). Moreover, the MIC with Pseudomonas aeruginosa [12] worked out at 0.8 µg/mL (≈ 2.32 µM); in the experiment on Escherichia coli [13], 0.1 µg/mL (≈ 0.29 µM); in the experiment with Klebsiella pneumoniae, 0.2 µg/mL (≈ 0.579 µM); with Staphylococcus aureus [14], 0.8 µg/mL (≈ 2.32 µM); with Escherichia coli [17], 0.1 µg/mL (≈ 0.29 µM). In the experiment with Mus musculus [5], this molecule returned an MTD of 100 mg/kg. In the experiment filed under Mus musculus [6], the No. of pos rxns turned out to be 0. For the same molecule, in the experiment filed under Mus musculus [10], the “Day of first positve reaction” value is 0. This molecule also came in with a No effect dose in the experiment filed under Mus musculus [15] of 100 mg/kg. For the same molecule, the PTD50 in the experiment listed under Mus musculus [16] was greater than 100 mg/kg.
For `CCNCC1CCN(c2c(F)cc3c(=O)c(C(=O)O)cn(C4CC4)c3c2C(F)(F)F)C1` (stereo not drawn), the ED50 is 46 mg/kg with Pseudomonas aeruginosa [18]; 1.1 mg/kg in the experiment with Streptococcus pyogenes [1]; 1.7 mg/kg in the experiment with Escherichia coli [2]; 5.3 mg/kg in the experiment with Escherichia coli [4]; 0.9 mg/kg with Streptococcus pneumoniae [20]; 1.6 mg/kg in the experiment on Streptococcus pyogenes [9]. In addition, the figures for the ED50 in the experiment on Streptococcus pneumoniae [21] and in the experiment with Pseudomonas aeruginosa [22] were 1.4 mg/kg and 93 mg/kg, respectively. In addition, the minimum inhibitory concentration (MIC) was 0.4 µg/mL (≈ 0.906 µM) in the experiment with Enterobacter cloacae; 0.05 µg/mL (≈ 0.113 µM) in the experiment on Streptococcus pneumoniae [3]; 1.6 µg/mL (≈ 3.62 µM) in experiment [7]; 0.05 µg/mL (≈ 0.113 µM) in the experiment on Streptococcus pyogenes [8]; 0.1 µg/mL (≈ 0.227 µM) in the experiment with Enterococcus faecalis; 0.013 µg/mL (≈ 0.0295 µM) in the experiment with Staphylococcus aureus [11]. Further, the minimal inhibitory concentration (MIC) was 6.3 µg/mL (≈ 14.3 µM) in the experiment with Pseudomonas aeruginosa [12]; 0.2 µg/mL (≈ 0.453 µM) in the experiment with Escherichia coli [13]; 0.8 µg/mL (≈ 1.81 µM) in the experiment with Klebsiella pneumoniae; 0.05 µg/mL (≈ 0.113 µM) with Staphylococcus aureus [14]; 0.4 µg/mL (≈ 0.906 µM) in the experiment on Escherichia coli [17]. In the experiment listed under Mus musculus [19], the “No. of pos rxns” value was found to be 0. In addition, the MTD in the experiment on Mus musculus [5] came to 100 mg/kg. For the same molecule, the “Day of first positve reaction” value in the experiment listed under Mus musculus [10] is reported as 0. Besides, the No effect dose in the experiment listed under Mus musculus [15] turned out to be 100 mg/kg. Further, the PTD50 in the experiment filed under Mus musculus [16] is greater than 100 mg/kg.
In the case of `NC1CCN(c2cc3c(cc2F)c(=O)c(C(=O)O)cn3C2CC2)C1` (stereo not drawn), the ED50 is 5.4 mg/kg in the experiment with Pseudomonas aeruginosa [18]; 11 mg/kg in the experiment with Streptococcus pyogenes [1]; 0.5 mg/kg in the experiment on Escherichia coli [2]; 3.4 mg/kg in the experiment on Escherichia coli [4]; 23 mg/kg in the experiment on Streptococcus pneumoniae [20]; 97 mg/kg with Streptococcus pyogenes [9]. Besides, the ED50 in the experiment with Streptococcus pneumoniae [21] was greater than 100 mg/kg; in the experiment with Pseudomonas aeruginosa [22], 49 mg/kg. For the same molecule, the MIC with Enterobacter cloacae was determined as 0.025 µg/mL (≈ 0.0754 µM); with Streptococcus pneumoniae [3] it was 0.05 µg/mL (≈ 0.151 µM); in experiment [7], 0.1 µg/mL (≈ 0.302 µM); in the experiment with Streptococcus pyogenes [8] it was 0.1 µg/mL (≈ 0.302 µM); in the experiment on Enterococcus faecalis it was 0.1 µg/mL (≈ 0.302 µM); in the experiment on Staphylococcus aureus [11] it was 0.025 µg/mL (≈ 0.0754 µM). Moreover, the minimum inhibitory concentration (MIC) in the experiment with Pseudomonas aeruginosa [12] amounted to 0.1 µg/mL (≈ 0.302 µM); in the experiment on Escherichia coli [13] it was 0.006 µg/mL (≈ 0.0181 µM); with Klebsiella pneumoniae, 0.05 µg/mL (≈ 0.151 µM); with Staphylococcus aureus [14], 0.1 µg/mL (≈ 0.302 µM); in the experiment with Escherichia coli [17], 0.05 µg/mL (≈ 0.151 µM). In the experiment listed under Mus musculus [19], the “No. of pos rxns” value was 0. The same molecule displayed a maximal tolerated dose (MTD) in the experiment with Mus musculus [5] of 300 mg/kg. In the experiment filed under Mus musculus [10], the “Day of first positve reaction” value was determined as 0. Moreover, the No effect dose in the experiment filed under Mus musculus [15] was 300 mg/kg. In the experiment listed under Mus musculus [16], the PTD50 was greater than 300 mg/kg.
